Entries after “also recorded” stand apart in the source; their conditions may differ.
Tests used:
[1] = test system: P. falciparum D10 parasites; experiment: P. falciparum replication assay; format: cell-based
[2] = test system: P. falciparum ring stage parasites (food vacuole); experiment: Phenotypic characterization of treated ring stage parasites; format: cell-based; details: 24 hr, Giemsa smears
How it was run: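 Synchronized ring-stage cultures (2% parasitemia) were treated with a range of test compound concentrations or DMSO for 24 hr. Morphology was then examined on Giemsa-stained thin blood smears, and the food vacuole defect was scored as enlargement of this acidic organelle.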

FP2, FP2′, and FP3 = experiment: Competitive ABPP with Cy5-DCG-04 in parasite lysates; format: biochemical, P. falciparum; details: D10 lysates, 30 min preincubation, 1 µM Cy5-DCG-04 1 hr
FP1 [3] = molecular target: T1, FP1 (Plasmodium falciparum, UniProt P25805); experiment: Competitive ABPP with Cy5-DCG-04 in parasite lysates; format: biochemical, P. falciparum; details: D10 lysates, 30 min preincubation, 1 µM Cy5-DCG-04 1 hr
T1 sequence (P25805 333-569): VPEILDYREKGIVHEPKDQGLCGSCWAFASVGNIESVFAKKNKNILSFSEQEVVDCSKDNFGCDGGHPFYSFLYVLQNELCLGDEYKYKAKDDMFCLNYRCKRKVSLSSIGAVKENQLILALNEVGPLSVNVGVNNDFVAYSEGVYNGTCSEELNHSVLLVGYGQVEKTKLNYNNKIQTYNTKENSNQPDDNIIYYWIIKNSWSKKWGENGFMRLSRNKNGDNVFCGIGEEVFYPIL
How it was run: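 Trophozoites were harvested 36 hr post-invasion, freed from RBCs with saponin, and extracted in PBS with 1% NP40. Soluble lysate was diluted 1:10 in acetate buffer (50 mM sodium acetate, 5 mM MgCl2, 5 mM DTT) and pretreated 30 min with test compound over a concentration range. Then 1 µM Cy5-DCG04 was added for 1 hr. Reactions were boiled in loading buffer, resolved by SDS-PAGE, and scanned for in-gel fluorescence.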

FP1 [4] = molecular target: T1, FP1; experiment: Falcipain inhibition in living parasites; format: cell-based, P. falciparum
DPAP1 = molecular target: T2, DPAP1 (Plasmodium falciparum, UniProt Q8IIJ9); experiment: Competitive ABPP with Cy5-DCG-04, DPAP1 labeling; format: cell-based, P. falciparum
T2 sequence (Q8IIJ9 370-599 limits assumed): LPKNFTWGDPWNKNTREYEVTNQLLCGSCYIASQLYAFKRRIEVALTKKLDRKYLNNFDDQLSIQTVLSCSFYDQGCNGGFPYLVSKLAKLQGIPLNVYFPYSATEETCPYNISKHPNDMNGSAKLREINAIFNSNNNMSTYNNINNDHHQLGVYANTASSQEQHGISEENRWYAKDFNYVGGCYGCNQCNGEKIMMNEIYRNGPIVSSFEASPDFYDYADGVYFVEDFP
T2 sequence (Q8IIJ9 600-700 limits assumed): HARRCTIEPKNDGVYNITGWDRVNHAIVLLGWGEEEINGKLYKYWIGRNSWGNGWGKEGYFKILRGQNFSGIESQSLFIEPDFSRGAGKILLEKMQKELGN
T2 sequence (Q8IIJ9 28-209 limits assumed): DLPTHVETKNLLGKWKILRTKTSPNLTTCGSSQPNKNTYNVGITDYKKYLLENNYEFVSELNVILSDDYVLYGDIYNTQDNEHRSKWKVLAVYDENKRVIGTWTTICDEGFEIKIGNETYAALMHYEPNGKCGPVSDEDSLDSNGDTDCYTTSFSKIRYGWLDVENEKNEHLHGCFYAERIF
How it was run: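 A P. falciparum culture at 20% parasitemia and 2% hematocrit was exposed to graded test compound for 1 hr. Aliquots were lysed with 0.15% saponin in PBS. Parasite pellets were labelled for 1 hr with 1 µM Cy5-DCG04 in acetate buffer containing 1% NP40. After SDS-PAGE, DPAP1 band fluorescence was quantified and fitted to a sigmoidal dose-response curve to give IC50.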

DPAP3 = experiment: Competitive ABPP with DPAP activity-based probe FY01; format: biochemical, P. falciparum; details: competitive ABPP with FY01, Figure S3
[5] = molecular target: T3, recombinantly produced FP2 (Plasmodium falciparum, UniProt Q8I6U4); experiment: Kinetics of substrate turnover inhibition; format: biochemical, P. falciparum
T3 sequence (Q8I6U4 244-484): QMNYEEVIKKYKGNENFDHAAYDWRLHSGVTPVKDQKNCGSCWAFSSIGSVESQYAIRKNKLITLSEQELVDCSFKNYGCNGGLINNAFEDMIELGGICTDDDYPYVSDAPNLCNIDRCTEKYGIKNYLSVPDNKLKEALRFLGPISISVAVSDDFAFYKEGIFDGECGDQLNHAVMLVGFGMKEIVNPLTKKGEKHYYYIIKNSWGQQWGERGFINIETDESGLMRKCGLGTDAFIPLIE
How it was run: (§1)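 Fluorescence (ex 350 nm, em 460 nm) was followed for 2 hr at several inhibitor concentrations. Turnover relative to DMSO controls (v/v0) was fitted to an irreversible inhibition model; ki = kobs/[I].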

[6] = molecular target: T4, recombinantly produced FP3 (Plasmodium falciparum, UniProt Q8IIL0); experiment: Kinetics of substrate turnover inhibition; format: biochemical, P. falciparum
T4 sequence (Q8IIL0 243-492): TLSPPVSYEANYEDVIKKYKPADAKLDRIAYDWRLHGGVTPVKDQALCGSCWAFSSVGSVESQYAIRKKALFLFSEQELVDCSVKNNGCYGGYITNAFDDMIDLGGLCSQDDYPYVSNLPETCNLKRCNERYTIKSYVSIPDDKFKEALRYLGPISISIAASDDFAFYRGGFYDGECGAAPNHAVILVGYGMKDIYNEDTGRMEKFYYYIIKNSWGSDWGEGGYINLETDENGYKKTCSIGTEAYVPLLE
How it was run: as §1

cathepsin L = cathepsin L (Mus musculus, UniProt P06797); format: cell-based; details: mouse macrophages, 0.5 µM
How it was run: (§2)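 Bone marrow-derived mouse macrophages were preincubated with 0.5 or 5 µM test compound. Residual protease activity was then read in protein extracts by labelling with either a broad papain-like cysteine protease activity-based probe (cathepsins) or a proteasome-specific activity-based probe (proteasome).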

[7] = test system: cathepsins B, H, S, and Z; format: cell-based; details: mouse macrophages, 5 µM
How it was run: as §2

proteasome = format: cell-based; details: mouse macrophages preincubated with 0.5 µM and 5 µM
How it was run: as §2

[8] = test system: proteins in the 28 kDa region (food vacuole falcipains); experiment: Labeling of intact schizonts with rhodamine probes; format: cell-based, P. falciparum; details: pretreatment with 10 µM nonfluorescent compound, then 10 µM RhSym4 1 hr
How it was run: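 Purified schizonts were pretreated with 10 µM nonfluorescent competitor or DMSO. They were then incubated 1 hr with 10 µM rhodamine-tagged probe in PBS. Samples were boiled in loading buffer, proteins resolved by SDS-PAGE, and labelled bands detected by flatbed fluorescence scanning.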

red blood cells (RBCs) = details: even at the highest tested concentrations (>25 µM); ref Conroy et al., 2010; cited from earlier work

Chain of cathepsin L (P06797 114-334): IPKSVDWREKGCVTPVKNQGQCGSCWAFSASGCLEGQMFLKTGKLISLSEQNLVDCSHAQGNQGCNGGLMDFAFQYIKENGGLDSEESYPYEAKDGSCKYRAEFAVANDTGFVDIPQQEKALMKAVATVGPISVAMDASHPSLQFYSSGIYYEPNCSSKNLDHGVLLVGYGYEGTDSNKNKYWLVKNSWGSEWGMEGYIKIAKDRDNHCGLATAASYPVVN

CC[C@H](C)[C@@H](C(=O)O[C@@H](CC(C)C)C(=O)N[C@@H](CC(C)C)C(=O)N[C@@H](C)/C=C/C(=O)N1C(=O)C=C(OC)[C@@H]1C)N(C)C [Sym4, symplostatin 4]
fold higher concentration for parasite killing than for food vacuole defect ([1]; EC50 0.7 µM versus 0.1 µM): 7 fold | fold more potent than Sym4^mmp → Ala (EC50) ([1]; replication assay, 75 hr): 40 fold | concentration causing swollen food vacuole phenotype [2]: 0.1 µM | concentration inhibiting Cy5-DCG-04 labeling of FP2, FP2′, and FP3 (FP2, FP2′, and FP3): 1.5 nM | concentration inhibiting Cy5-DCG-04 labeling of FP1 (FP1 [3]): > 1.6 µM | IC50 (FP1 [4]): 140 ± 23 nM | inhibition of DPAP1 (DPAP1; competitive ABPP with Cy5-DCG04, Figure 4): neither DPAP1 (Figure 4) nor DPAP3 (Figure S3) is inhibited | inhibition of DPAP1 (DPAP1; living parasites, 1 hr, at 1 µM): did not inhibit | inhibition of DPAP3 (DPAP3): neither DPAP1 (Figure 4) nor DPAP3 (Figure S3) is inhibited | mode of inhibition [5]: irreversible inhibitor | mode of inhibition [6]: irreversible inhibitor | inhibition of cathepsin L (cathepsin L): inhibit; also recorded: inhibits a large portion | inhibition of cathepsins B, H, S, and Z [7]: also inhibited; also recorded: required ten times higher concentrations (i.e., 5 µM) to reach the same inhibition level | inhibition of the proteasome (proteasome): did not inhibit; also recorded: does not inhibit | competition of RhSym4 labeling [8]: sensitive to preincubation | lysis of red blood cells (red blood cells (RBCs)): no lysis
